{
  "source": "ChEMBL document CHEMBL5303300",
  "about": "“EUbOPEN Chemogenomics Library - Multiplex” (2023)",
  "key": {"[1]": {"test_system": "U2OS", "test": "Multiplex assay against U2OS", "assay_type": "toxicity, cell-based", "details": "human, number of replicates 2", "procedure,_shortened": "(§1)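 Live cells were stained at seeding with Hoechst33342, BioTracker Green Microtubule Cytoskeleton Dye, MitoTracker Red and Annexin V Alexa Fluor 680. Following compound addition, they were imaged on a CQ1 microscope at 37°C and 5% CO2 and gated by CellPathfinder machine learning into Hoechst high-intensity objects or normal cells, with normal cells split into healthy, pyknosed or fragmented nuclei and pyknosed cells into mitotic or apoptotic. Tubulin, mitochondrial-mass and membrane-permeability phenotypes are per cents of healthy-nucleus cells.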"}, "[2]": {"test_system": "Fibroblast", "test": "Multiplex assay against human fibroblast", "assay_type": "toxicity, cell-based", "details": "number of replicates 2", "procedure,_shortened": "as §1"}, "[3]": {"details": "24 h, 10 µM, compound concentration 10 uM"}, "[4]": {"details": "48 h, 1 µM, compound concentration 1 uM"}, "[5]": {"details": "48 h, 10 µM, compound concentration 10 uM"}, "[6]": {"details": "12 h, 1 µM, compound concentration 1 uM"}, "[7]": {"details": "12 h, 10 µM, compound concentration 10 uM"}, "[8]": {"details": "24 h, 1 µM, compound concentration 1 uM"}},
  "note": "Values joined by “and” are separate entries in the source; they are usually repeats but may differ in a detail not shown here. Equal entries are not always repeated.",
  "data": [
    {"smiles": "N[C@@H]1c2cccnc2[C@H](OC(=O)N2CCC(n3c(=O)[nH]c4ncccc43)CC2)CC[C@H]1c1cccc(F)c1F", "note": "[RIMEGEPANT]", "values": [
      {"measurement": "Population Apoptotic (%)", "setting": "[1]; [3]", "value": "66% and 76%"},
      {"measurement": "Population Fragmented Nuclei (%)", "setting": "[1]; [3]", "value": "8% and 3%"},
      {"measurement": "Population Healthy Nuclei (%)", "setting": "[1]; [3]", "value": "79% and 89%"},
      {"measurement": "Population Hoechst High Intensity Objects (%)", "setting": "[1]; [3]", "value": 0, "unit": "%"},
      {"measurement": "Population Membrane Permeable-Phenotype (%)", "setting": "[1]; [3]", "value": "0% and 6%"},
      {"measurement": "Population Mitochondria Different-Phenotype (%)", "setting": "[1]; [3]", "value": "10% and 16%"},
      {"measurement": "Population Mitotic Cells (%)", "setting": "[1]; [3]", "value": "33% and 24%"},
      {"measurement": "Population Normal (%)", "setting": "[1]; [3]", "value": 100, "unit": "%"},
      {"measurement": "Population Pyknosed Nuclei (%)", "setting": "[1]; [3]", "value": "12% and 6%"},
      {"measurement": "Population Tubulin-Different-Phenotype (%)", "setting": "[1]; [3]", "value": "28% and 27%"},
      {"measurement": "Population Apoptotic (%)", "setting": "[1]; [4]", "value": "61% and 62%"},
      {"measurement": "Population Fragmented Nuclei (%)", "setting": "[1]; [4]", "value": "8% and 3%"},
      {"measurement": "Population Healthy Nuclei (%)", "setting": "[1]; [4]", "value": "77% and 89%"},
      {"measurement": "Population Hoechst High Intensity Objects (%)", "setting": "[1]; [4]", "value": 0, "unit": "%"},
      {"measurement": "Population Membrane Permeable-Phenotype (%)", "setting": "[1]; [4]", "value": 1, "unit": "%"},
      {"measurement": "Population Mitochondria Different-Phenotype (%)", "setting": "[1]; [4]", "value": "2% and 1%"},
      {"measurement": "Population Mitotic Cells (%)", "setting": "[1]; [4]", "value": "38% and 37%"},
      {"measurement": "Population Normal (%)", "setting": "[1]; [4]", "value": 100, "unit": "%"},
      {"measurement": "Population Pyknosed Nuclei (%)", "setting": "[1]; [4]", "value": "14% and 7%"},
      {"measurement": "Population Tubulin-Different-Phenotype (%)", "setting": "[1]; [4]", "value": "94% and 84%"},
      {"measurement": "Population Apoptotic (%)", "setting": "[1]; [5]", "value": "53% and 70%"},
      {"measurement": "Population Fragmented Nuclei (%)", "setting": "[1]; [5]", "value": 3, "unit": "%"},
      {"measurement": "Population Healthy Nuclei (%)", "setting": "[1]; [5]", "value": "73% and 86%"},
      {"measurement": "Population Hoechst High Intensity Objects (%)", "setting": "[1]; [5]", "value": 0, "unit": "%"},
      {"measurement": "Population Membrane Permeable-Phenotype (%)", "setting": "[1]; [5]", "value": "4% and 3%"},
      {"measurement": "Population Mitochondria Different-Phenotype (%)", "setting": "[1]; [5]", "value": "2% and 9%"},
      {"measurement": "Population Mitotic Cells (%)", "setting": "[1]; [5]", "value": "46% and 29%"},
      {"measurement": "Population Normal (%)", "setting": "[1]; [5]", "value": 100, "unit": "%"},
      {"measurement": "Population Pyknosed Nuclei (%)", "setting": "[1]; [5]", "value": "22% and 9%"},
      {"measurement": "Population Tubulin-Different-Phenotype (%)", "setting": "[1]; [5]", "value": "30% and 33%"},
      {"measurement": "Population Apoptotic (%)", "setting": "[2]; [6]", "value": "56% and 33%"},
      {"measurement": "Population Fragmented Nuclei (%)", "setting": "[2]; [6]", "value": "6% and 16%"},
      {"measurement": "Population Healthy Nuclei (%)", "setting": "[2]; [6]", "value": "56% and 69%"},
      {"measurement": "Population Hoechst High Intensity Objects (%)", "setting": "[2]; [6]", "value": "0% and 3%"},
      {"measurement": "Population Membrane Permeable-Phenotype (%)", "setting": "[2]; [6]", "value": "5% and 7%"},
      {"measurement": "Population Mitochondria Different-Phenotype (%)", "setting": "[2]; [6]", "value": "1% and 0%"},
      {"measurement": "Population Mitotic Cells (%)", "setting": "[2]; [6]", "value": "43% and 66%"},
      {"measurement": "Population Normal (%)", "setting": "[2]; [6]", "value": "100% and 96%"},
      {"measurement": "Population Pyknosed Nuclei (%)", "setting": "[2]; [6]", "value": "37% and 14%"},
      {"measurement": "Population Tubulin-Different-Phenotype (%)", "setting": "[2]; [6]", "value": "20% and 21%"},
      {"measurement": "Total Cell Count", "setting": "[2]; [6]", "value": "129 and 236"},
      {"measurement": "Population Apoptotic (%)", "setting": "[2]; [7]", "value": "47% and 44%"},
      {"measurement": "Population Fragmented Nuclei (%)", "setting": "[2]; [7]", "value": "14% and 13%"},
      {"measurement": "Population Healthy Nuclei (%)", "setting": "[2]; [7]", "value": 75, "unit": "%"},
      {"measurement": "Population Hoechst High Intensity Objects (%)", "setting": "[2]; [7]", "value": 0, "unit": "%"},
      {"measurement": "Population Membrane Permeable-Phenotype (%)", "setting": "[2]; [7]", "value": "9% and 14%"},
      {"measurement": "Population Mitochondria Different-Phenotype (%)", "setting": "[2]; [7]", "value": "5% and 4%"},
      {"measurement": "Population Mitotic Cells (%)", "setting": "[2]; [7]", "value": "52% and 55%"},
      {"measurement": "Population Normal (%)", "setting": "[2]; [7]", "value": 100, "unit": "%"},
      {"measurement": "Population Pyknosed Nuclei (%)", "setting": "[2]; [7]", "value": "10% and 11%"},
      {"measurement": "Population Tubulin-Different-Phenotype (%)", "setting": "[2]; [7]", "value": "61% and 59%"},
      {"measurement": "Total Cell Count", "setting": "[2]; [7]", "value": "183 and 237"},
      {"measurement": "Population Apoptotic (%)", "setting": "[2]; [8]", "value": "54% and 32%"},
      {"measurement": "Population Healthy Nuclei (%)", "setting": "[2]; [8]", "value": "60% and 61%"},
      {"measurement": "Population Hoechst High Intensity Objects (%)", "setting": "[2]; [8]", "value": "0% and 2%"},
      {"measurement": "Population Membrane Permeable-Phenotype (%)", "setting": "[2]; [8]", "value": "10% and 1%"},
      {"measurement": "Population Mitochondria Different-Phenotype (%)", "setting": "[2]; [8]", "value": 0, "unit": "%"},
      {"measurement": "Population Mitotic Cells (%)", "setting": "[2]; [8]", "value": "45% and 67%"},
      {"measurement": "Population Normal (%)", "setting": "[2]; [8]", "value": "99% and 97%"},
      {"measurement": "Population Pyknosed Nuclei (%)", "setting": "[2]; [8]", "value": "35% and 18%"},
      {"measurement": "Population Tubulin-Different-Phenotype (%)", "setting": "[2]; [8]", "value": "22% and 15%"},
      {"measurement": "Total Cell Count", "setting": "[2]; [8]", "value": "124 and 234"},
      {"measurement": "Population Apoptotic (%)", "setting": "[2]; [3]", "value": "47% and 64%"},
      {"measurement": "Population Fragmented Nuclei (%)", "setting": "[2]; [3]", "value": 12, "unit": "%"},
      {"measurement": "Population Healthy Nuclei (%)", "setting": "[2]; [3]", "value": "78% and 80%"},
      {"measurement": "Population Hoechst High Intensity Objects (%)", "setting": "[2]; [3]", "value": 0, "unit": "%"},
      {"measurement": "Population Membrane Permeable-Phenotype (%)", "setting": "[2]; [3]", "value": "7% and 6%"},
      {"measurement": "Population Mitochondria Different-Phenotype (%)", "setting": "[2]; [3]", "value": "3% and 5%"},
      {"measurement": "Population Mitotic Cells (%)", "setting": "[2]; [3]", "value": "52% and 35%"},
      {"measurement": "Population Normal (%)", "setting": "[2]; [3]", "value": "100% and 99%"},
      {"measurement": "Population Pyknosed Nuclei (%)", "setting": "[2]; [3]", "value": "9% and 7%"},
      {"measurement": "Population Tubulin-Different-Phenotype (%)", "setting": "[2]; [3]", "value": "50% and 36%"},
      {"measurement": "Total Cell Count", "setting": "[2]; [3]", "value": "199 and 236"},
      {"measurement": "Population Apoptotic (%)", "setting": "[2]; [4]", "value": "65% and 48%"},
      {"measurement": "Population Fragmented Nuclei (%)", "setting": "[2]; [4]", "value": "8% and 21%"},
      {"measurement": "Population Healthy Nuclei (%)", "setting": "[2]; [4]", "value": "75% and 65%"},
      {"measurement": "Population Hoechst High Intensity Objects (%)", "setting": "[2]; [4]", "value": "0% and 1%"},
      {"measurement": "Population Membrane Permeable-Phenotype (%)", "setting": "[2]; [4]", "value": "4% and 2%"},
      {"measurement": "Population Mitochondria Different-Phenotype (%)", "setting": "[2]; [4]", "value": 1, "unit": "%"},
      {"measurement": "Population Mitotic Cells (%)", "setting": "[2]; [4]", "value": "35% and 51%"},
      {"measurement": "Population Normal (%)", "setting": "[2]; [4]", "value": "100% and 98%"},
      {"measurement": "Population Pyknosed Nuclei (%)", "setting": "[2]; [4]", "value": "16% and 12%"},
      {"measurement": "Population Tubulin-Different-Phenotype (%)", "setting": "[2]; [4]", "value": "6% and 10%"},
      {"measurement": "Total Cell Count", "setting": "[2]; [4]", "value": "125 and 227"},
      {"measurement": "Population Apoptotic (%)", "setting": "[2]; [5]", "value": "77% and 47%"},
      {"measurement": "Population Fragmented Nuclei (%)", "setting": "[2]; [5]", "value": "14% and 13%"},
      {"measurement": "Population Healthy Nuclei (%)", "setting": "[2]; [5]", "value": "81% and 78%"},
      {"measurement": "Population Hoechst High Intensity Objects (%)", "setting": "[2]; [5]", "value": 0, "unit": "%"},
      {"measurement": "Population Membrane Permeable-Phenotype (%)", "setting": "[2]; [5]", "value": "1% and 5%"},
      {"measurement": "Population Mitochondria Different-Phenotype (%)", "setting": "[2]; [5]", "value": "1% and 0%"},
      {"measurement": "Population Mitotic Cells (%)", "setting": "[2]; [5]", "value": "22% and 52%"},
      {"measurement": "Population Normal (%)", "setting": "[2]; [5]", "value": "99% and 100%"},
      {"measurement": "Population Pyknosed Nuclei (%)", "setting": "[2]; [5]", "value": "4% and 7%"},
      {"measurement": "Population Tubulin-Different-Phenotype (%)", "setting": "[2]; [5]", "value": "37% and 16%"},
      {"measurement": "Total Cell Count", "setting": "[2]; [5]", "value": "205 and 225"}
    ]}
  ]
}
